Sampled rows, rich in hits. Any-hit rate of the full collection: about 5.1%.
STAT3 activator = activators of IL-6 induced STAT3 signaling; U3A cells, IL-6 STAT3-luciferase reporter, luminescence; 100% = signal with IL-6 EC80 alone; activation (% of control), % at 5.6 µM; 190,000 compounds, 0.91% hits; AID 871;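 active means activation above the screen-wide mean of compound activation plus 3 SD, cut at about 130% in these data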;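 further: 0% = background luminescence of wells with medium and substrate only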
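Material: STAT1-lacking human U3A cells, STAT3 luciferase reporter | Benchmarks: IL-6-only wells as 100% reference | Probe or stimulus: IL-6 (33 ng/mL) | Timing: Compound 1 h, then IL-6 6 h at 37 °C | Detection: Luminescence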
STAT1 activator = activators of IFN-gamma induced STAT1 signaling; AID 932; NIH 3T3 STAT1-luciferase reporter, luminescence; 100% = IFN-gamma alone, no compound; 200,000 compounds, 2.6% hits; activation (% of control), % at 5.5 µM;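 active means activation above the screen-wide mean activation plus 3 SD, cut at about 130% in these data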;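 further: raw ratio to IFN-gamma control signal so 100% means no change and 0% no light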
NF-kB expr up = raises NF-kB expression in human neuronal cells | NF-kB reporter expression; hits give high values | fold change at 12.5 µM | 190,000 compounds, 1.6% hits | AID 1239; in the data active means fold change above about 3.3
STAT1 inh = reduces IFN-gamma driven STAT1 reporter signal; NIH 3T3 STAT1-luciferase reporter, luminescence; 200,000 compounds, 0.35% hits; inhibition, % at 5.5 µM;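 active means inhibition above a set limit, the mean inhibition across all tested compounds plus 3 SD, cut at about 34% in these data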;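 further: 0% = IFN-gamma with DMSO and 100% = IFN-gamma with 300 µM nifuroxazide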
STAT3 blocker = inhibitors of IL-6 induced STAT3 signaling; U3A cells, IL-6 STAT3-luciferase reporter, luminescence; host cell line lacks STAT1; inhibition, % at 5.5 µM; 190,000 compounds, 0.89% hits;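 active means inhibition above the mean inhibition across all screened compounds plus 3 SD, cut at about 44% in these data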;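 further: 0% = DMSO only wells and 100% = 100 µM nifuroxazide control wells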
APP 5'UTR act = APP 5'UTR luciferase reporter activation | AID 1276 | activation, % at 2 µM | SH-SY5Y APP 5'UTR luciferase reporter, luminescence; zero percent = DMSO vehicle wells | 190,000 compounds, 1% hits;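 active means activation above a set limit, based on mean plus 3 SD of controls, cut at about 140% in these data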
Starred values were filed as active, the others as inactive; · = no result shown.

SMILES	STAT3 activator	STAT1 activator	NF-kB expr up	STAT1 inh	STAT3 blocker	APP 5'UTR act
COc1ccc(CC(=O)Nn2c(-c3ccccc3)nc3ccccc3c2=O)cc1	96	99	1.1	1	2	16
CC(NC(=O)Nc1nnc(C(F)(F)F)s1)(C(F)(F)F)C(F)(F)F	31	43	0.49	62*	82*	-1
NC(=O)c1c(NC(=O)c2cccnc2)sc2c1CCCC2	80	134*	1.8	-38	31	28
c1ccc(CNc2ncnc3nc[nH]c23)nc1	96	100	1.5	0	13	7
COc1cc2[nH]c3c(=O)n4c(nc3c2cc1OC)SCCC4	36	56	0.89	48*	77*	22
Cc1cccn2c(N)c(-c3ccccc3)nc12	134*	102	1.3	-2	-35	18
CCCCSc1nc2c(cnn2-c2ccccc2)c(=O)n1N	88	141*	4.7*	-46	19	168*
O=P(OCC1CC1)(c1ccccc1)c1ccccc1	102	106	0.91	-6	-5	-10
Oc1ccc(Nc2nc(NCC3CCCO3)c3ccccc3n2)cc1 (stereo not given)	89	98	0.49	3	21	15
CC(=O)Nc1nc(C2COc3ccccc3O2)cs1 (stereo not given)	89	145*	5*	-50	22	168*
CCn1cnc2cc(NCc3cccs3)ccc21	105	124	1.7	-30	-2	37
O=S(=O)([N-]c1nc2ccccc2nc1-[n+]1ccc(-c2ccncc2)cc1)c1ccccc1	111	129*	0.82	-31	-8	75
Cc1ccc(C(=O)/C=C\Nc2ccc(C)c(C)c2)cc1	96	136*	2.4	-39	6	170*
Cc1nc(-c2coc3cc(C)c(N=O)c(O)c3/c2=N\N)cs1	102	104	1.1	-4	7	-16
Cc1ccc(NC(=O)c2c3c(nc4ccccc24)CCC3)cc1S(=O)(=O)N(C)C	94	92	0.71	7	9	19
COc1ccc(NC(=O)Nc2ncccc2C)cc1	96	139*	1.9	-40	9	13
Nc1ccccc1C#Cc1ccccc1	97	146*	8.7*	-52	6	119
CC(NS(=O)(=O)c1ccccc1)C(c1cccs1)N1CCOCC1 (stereo not given)	97	91	1.1	10	3	3
COC(=O)N/N=C(\C)c1ccc(OC(F)F)cc1OC(F)F	98	98	0.9	2	-2	30
Cc1ccc(NC(=O)OC(C)CNC(=O)Oc2cccc(C)c2)cc1 (stereo not given)	96	140*	1.7	-44	16	45
CC(C)NC(=O)c1cc(-c2ccco2)on1	103	117	1.5	-18	-1	35
Oc1ccc(NCc2cccc(OCc3ccc(F)cc3)c2)cc1	103	129*	1.4	-34	0	-3
Cc1ccc(N2CCN(S(=O)(=O)N3CCOCC3)CC2)cc1C	102	98	1.3	1	10	6
COc1ccc(C(C#N)N2CCC(c3ccccc3)=N2)cc1OC (stereo not given)	97	121	1.3	-22	6	-9
CN(C)c1ccc(-c2nc3ccccn3c2/N=C/c2ccc(Br)cc2)cc1	90	134*	1.8	-38	14	158*
SMILES	STAT3 activator	STAT1 activator	NF-kB expr up	STAT1 inh	STAT3 blocker	APP 5'UTR act
c1ccc(-c2ncc3c(ccc4ccccc43)n2)cc1	119	141*	1.2	-41	-27	113
O/N=C\c1ccccc1Oc1ccc(F)cc1	102	107	1.2	-9	-1	3
O=C(O/N=C\c1ccc(N2CCOCC2)c([N+](=O)[O-])c1)c1ccccc1Cl	100	102	0.92	-3	8	8
COc1ccc(C(=O)C2CCCN(Cc3ccc(Sc4nncn4C)o3)C2)cc1F (stereo not given)	103	94	1.1	7	3	-2
COc1ccc(-c2cc(=Nc3ccc(C(=O)O)cc3)c3cc(C)ccc3o2)cc1	91	117	3	-20	18	209*
Cc1ccccc1NC(=O)c1ccc([N+](=O)[O-])o1	94	100	3.3*	-2	11	2
COc1ccc(N=Cc2[nH]c3ccccc3c2O)cc1	117	106	1.7	-7	-16	87
COc1ccc(-n2cnc3ccccc32)cc1	118	108	1.1	-9	-15	22
O=[N+]([O-])c1cc(/C=N/N2CCCCC2)ccc1Cl	94	132*	3.2	-35	11	4
O=C(/C=C\c1ccccc1[N+](=O)[O-])Nc1ccccc1	99	135*	1.4	-42	7	73
COc1ccc(OCc2cccc(C(=O)NN)c2)cc1	19	43	2.5	65*	98*	80
CN(C)S(=O)(=O)N1CCc2ccccc2C1	97	106	0.86	-7	6	6
Cc1ccc(Nc2nc(N)nc(CSc3ncccn3)n2)cc1	110	130*	5.4*	-33	-12	104
CSc1nn(CCc2ccncc2)c(=S)s1	103	108	1.4	-9	6	5
CCN(C(=O)COc1cccc2cccnc12)C1CCS(=O)(=O)C1 (stereo not given)	103	102	1.1	-2	1	-1
S=C(NCc1ccco1)N1CCN(c2ccccn2)CC1	93	105	1.1	-5	16	11
O=C(CSC1=NCCS1)N1CCc2ccccc21	108	127	3.5*	-29	-4	85
C=CCN(CC=C)c1cnn(-c2nc3ccccc3[nH]2)c(=O)c1Cl	80	122	2.8	-23	23	142*
COc1ccccc1C(=O)NNC(=O)c1cccc(F)c1	94	146*	2.3	-51	10	129
Cc1cc(NS(=O)(=O)c2ccc(N3C(=O)C4C5C=CC(C5)C4C3=O)cc2)nc(C)n1 (stereo not given)	95	90	1.1	12	5	0
N#C/C(=C\c1ccc(N2CCCCC2)o1)C(=O)Nc1cccc(Br)c1	111	160*	1.1	-67	-12	170*
O=c1oc2ccccc2n1CSC1=NCCS1	107	82	4.2*	20	-4	23
O=C(O)c1cccc(N/N=C/c2cc(Br)cc(Br)c2O)c1	130	131*	1.8	-35	-39	130
COc1ccccc1-c1nc2s/c(=C\c3cccs3)c(=O)n2n1	115	101	0.81	0	-10	-5
Cc1ccc(NC(=O)CN(C)S(=O)(=O)c2ccc(Br)s2)cc1F	106	101	1.2	-1	-3	-2
Cc1ccccc1C(=O)Nc1nnc(-c2ccco2)s1	42	59	3.7*	44*	69*	141*
Cc1ccccc1C(=O)N/N=C1/SCC(=O)N1Cc1ccc2c(c1)OCO2	104	95	1.3	6	-6	-14

Source: PubChem (several laboratories)
